Measured values published in publication PMC5515376 (Nature, 2016).
“Also recorded” adds a separate entry of the source. Where two headings read alike, the source gives them in different places. Marks after values point to notes of the source that are not given here.

Columns and labels:
[1] = tested on: P. berghei (ANKA GFP-luc); assay: In vivo P. berghei transmission-stage assay; parameters: species or system Plasmodium berghei; conditions: for Compound remaining in the circulation (plasma concentration): P. berghei-infected CD-1 mice
[2] = tested on: P. falciparum (NF54HT-GFP-luc) sporozoites; assay: In vivo P. falciparum liver-stage assay; parameters: species or system Plasmodium falciparum
[3] = tested on: P. falciparum 3D7^HLH/BRD; assay: In vivo P. falciparum transmission-stage assay; parameters: species or system Plasmodium falciparum; conditions: huRBC NSG mice; single oral 12.5 mg kg^−1; 7 days after treatment
[4] = Pharmacokinetics in P. falciparum 3D7^HLH/BRD-infected NSG mice; assay type: in vivo, mouse; conditions: for AUC: huRBC NSG mice; for AUC0-inf / Cmax / MRT0-inf / Tmax / AUC0-t: infected NSG mice; for AUC0-t: t = 24 h
[5] = tested on: P. berghei (ANKA GFP-luc) sporozoites; assay: In vivo P. berghei causal prophylaxis assay; parameters: species or system Plasmodium berghei; conditions: CD-1 mice
[6] = tested on: Salmonella typhimurium strains TA100, TA1535, TA98, TA1537 and Escherichia coli strain WP2uvrA; assay: Ames test; conditions: in the presence or absence of S9 mix
[7] = Plasma protein binding assay; assay type: in vitro ADME
In short: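 Binding was measured by equilibrium dialysis in a RED device. Compound at 5 µM, in duplicate, was placed in mouse plasma (0.95% acetonitrile, 0.05% DMSO) against PBS pH 7.4. Incubation was 5 h at 37 °C with 350 r.p.m. orbital shaking. Both sides were analysed by UPLC–MS with single-ion detection.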

Solubility assay in PBS = assay type: physicochemical; conditions: PBS pH 7.4 with 1% DMSO
In short: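 Compound was prepared at 100 µM in triplicate, both in 100% DMSO and in PBS pH 7.4 with 1% DMSO. Samples were shaken at 750 r.p.m. for 18 h at room temperature. Analysis was by UPLC–MS with single-ion detection. PBS response was fitted to a two-point calibration built from the DMSO samples.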

[8] = Mouse pharmacokinetics assay; assay type: in vivo; conditions: CD-1 mice
In short: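 Female CD-1 mice received single intravenous and oral doses. Parameters were estimated by non-compartmental analysis.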

[9] = tested on: P. falciparum 3D7^HLH/BRD blood-stage parasites; assay: In vivo P. falciparum blood-stage assay; parameters: species or system Plasmodium falciparum; conditions: huRBC NSG mice
[10] = tested on: P. falciparum 3D7 stage IV–V gametocytes; assay: In vitro transmission-blocking assay; assay type: cell-based, Plasmodium falciparum; conditions: P. falciparum (3D7), Gametocyte (IV-V)
In short: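 3D7 cultures were treated 3 days with 50 mM N-acetyl-D-glucosamine to remove asexual parasites. Stage IV–V gametocytes were then isolated on a discontinuous Percoll gradient. Gametocytes (1.0 × 10^5 per well) were incubated with compound for 72 h. Viability was measured by CellTiter-Glo luminescence.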

[11] = Metabolic stability assay, human liver microsomes; assay type: in vitro ADME
In short: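 Liver microsomes (0.2 mg ml−1) were incubated with compound (0.5 and 5 µM) plus NADPH for 0, 10 and 90 min. Human microsomes or mouse CD-1 microsomes were used, as named in each line. Compound depletion was measured by LC–MS/MS and used to estimate Km, Vmax and half-life.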

[12] = tested on: P. berghei (ANKA) liver stage; assay: In vitro P. berghei liver-stage assay; assay type: cell-based, Plasmodium berghei; conditions: P. berghei (ANKA), Liver stage
In short: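 HepG2 cells (~17,500 per well, in duplicate) were cultured 18–24 h, then the medium was exchanged and compound added. After 1 h, 4,000 P. berghei ANKA GFP–luc sporozoites per well were added, freshly dissected from A. stephensi mosquitoes. Plates were spun 10 min at 1,000 r.p.m. and incubated 48 h at 37 °C. Parasite load was read by Bright-Glo luminescence.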

[13] = tested on: P. falciparum (NF54) stage V gametocytes; assay: P. falciparum standard membrane feeding assay; assay type: cell-based, Plasmodium falciparum
[14] = tested on: major human cytochrome P450 (CYP) isoforms
[15] = tested on: P. berghei (ANKA GFP-luc) blood-stage parasites; assay: In vivo P. berghei blood-stage assay; parameters: species or system Plasmodium berghei; conditions: CD-1 mice
P. falciparum Dd2 = assay: In vitro P. falciparum blood-stage growth inhibition assay; assay type: cell-based, Plasmodium falciparum
HepG2 cell line = assay: Mammalian cell cytotoxicity assay; assay type: cell-based, human; conditions: read-out: HepG2 CC50; 72 h
In short: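 HepG2, A549 or HEK293 cells were grown in DMEM with 10% FBS and 1% antibiotic–antimycotic and tested mycoplasma-free. Cells (1 × 10^6) were seeded one day before treatment. They were exposed to ascending compound doses for 72 h, and viability was read by CellTiter-Glo.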

[16] = IV (2.5) mg/kg, separate assay over 72 h

Which “Oocysts in mosquito midguts” value ([1]; CD-1 mice, single oral 5 or 20 mg kg^−1, 2 days before mosquito feeding) does the source give for `COc1ccc(NC(=O)N2CCCCN3[C@H](CN(C)C)[C@H](c4ccc(C#Cc5ccccc5)cc4)[C@@H]3C2)cc1` [BRD7929] here?
The value was “No oocysts were detected”.

What about the “Compound remaining in the circulation (plasma concentration)” value (“Compound remaining in the circulation” below) ([1]; oral 25 mg kg^−1, 1 day after treatment) of the same molecule?
Its value is 896.5 ng/mL.

And the “Compound remaining in the circulation” value ([1]; oral 25 mg kg^−1, 4 days after treatment)?
Its value is 170.5 ng/mL.

And the “Compound remaining in the circulation” value ([1]; oral 25 mg kg^−1, 10 days after treatment)?
The value was 8.6 ng/mL.

What about the Transmission ([1]; oral 1.25 mg kg^−1 and 0.31 mg kg^−1, 2 days before feeding mosquitoes) of the same molecule?
Its Transmission is “reduced transmission activity”.

What about the Transmission ([1]; oral 5 mg kg^−1, 2 days before feeding mosquitoes) of the same molecule?
Its Transmission is “complete blocking of transmission”.

What about the “Oocysts in mosquito midguts” value ([1]; oral 25 mg kg^−1, blood feeding 1, 4 or 10 days after treatment) of the same molecule?
Its value is “No oocysts were found”.

And the “Ct value, P. falciparum UCE qRT-PCR” value ([2]; blood 7 days after inoculation, 40 amplification cycles)?
The value was 40.

And the “Blood-stage marker (P. falciparum UCE transcript) by qRT-PCR” value ([2]; blood 7 days after inoculation, single 10 mg kg^−1 oral dose)?
Its value is “no amplification of the marker was detected; also recorded: not detected”.

What about the Liver-stage-associated bioluminescence signal ([2]; huHep FRG knockout mice, single 10 mg kg^−1 oral dose 1 day after inoculation) of the same molecule?
The Liver-stage-associated bioluminescence signal was “No increase in bioluminescence intensity level; also recorded: no increase in bioluminescence signals”.

What about the “Transcription of asexual marker SBP1 (qRT-PCR)” value [3] of the same molecule?
Its value is “decreased to undetectable levels”.

What about the “Transcription of mature gametocyte marker Pfs25 (qRT-PCR)” value [3] of the same molecule?
The value was “decreased to undetectable levels”.

What about the AUC ([4]; 6.25 mg kg^−1 single oral dose) of the same molecule?
The AUC was 15.7 µM·h.

And the AUC ([4]; 12.5 mg kg^−1 single oral dose (single-dose cure))?
Its AUC is 31.4 µM·h.

And the AUC ([4]; 25 mg kg^−1 single oral dose)?
Its AUC is 62.8 µM·h.

And the AUC ([4]; 50 mg kg^−1 single oral dose)?
The AUC was 125.6 µM·h.

What about the AUC0-inf ([4]; PO (3) mg/kg) of the same molecule?
The AUC0-inf was 7.2 µM·h.

And the Cmax ([4]; PO (3) mg/kg)?
The Cmax was 210 nM.

And the MRT0-inf ([4]; PO (3) mg/kg)?
The MRT0-inf was 35.4 h.

And the Tmax ([4]; PO (3) mg/kg)?
Its Tmax is 12 h.

What about the AUC0-t ([4]; PO (3) mg/kg) of the same molecule?
Its AUC0-t is 6.4 ^¶ µM*hr.

And the AUC0-inf ([4]; PO (9) mg/kg)?
The AUC0-inf was 22.6 µM·h.

What about the Cmax ([4]; PO (9) mg/kg) of the same molecule?
Its Cmax is 600 nM.

And the MRT0-inf ([4]; PO (9) mg/kg)?
The MRT0-inf was 37.8 h.

What about the Tmax ([4]; PO (9) mg/kg) of the same molecule?
The Tmax was 12 h.

What about the AUC0-t ([4]; PO (9) mg/kg) of the same molecule?
Its AUC0-t is 19.7 ^¶ µM*hr.

What about the “Mice developing blood-stage parasitaemia within a 30-day period” value ([5]; single dose of 5 or 25 mg kg^−1) of the same molecule?
Its value is “none”.

And the “Lowest single oral dose with no recrudescence” value ([5]; P. berghei liver-stage model)?
Its value is 5 mg/kg.

And the “Mutagenicity (Ames test)” value [6]?
The value was “non-mutagenic”.

And the “Mouse Plasma protein binding” value [7]?
The value was 99.9%.

And the PBS solubility (Solubility assay in PBS)?
The PBS solubility was 15 µM.

And the “AUC (estimated)” value ([8]; 25 mg kg^−1 single-dose cure, estimated from pharmacokinetic studies)?
Its value is 27.5 µM·h.

What about the CL ([8]; IV (2.5) mg/kg) of the same molecule?
Its CL is 9.9 mL/min/kg.

And the MRT0-inf ([8]; IV (2.5) mg/kg)?
The MRT0-inf was 40.5 h.

And the Vss ([8]; IV (2.5) mg/kg)?
Its Vss is 24 L/kg.

And the AUC0-inf [8, 16]?
The AUC0-inf was 11.2 µM·h.

What about the CL [8, 16] of the same molecule?
The CL was 7.1 mL/min/kg.

And the MRT0-inf [8, 16]?
The MRT0-inf was 45 h.

What about the T1/2 [8, 16] of the same molecule?
Its T1/2 is 32 h.

What about the Vss [8, 16] of the same molecule?
The Vss was 19 L/kg.

What about the AUC0-t ([8]; IV (2.5) mg/kg, separate assay, t = 72 h) of the same molecule?
The AUC0-t was 9 ^# µM*hr.

What about the AUC0-t ([8]; IV (2.5) mg/kg, t = 24 h) of the same molecule?
Its AUC0-t is 3.5 ^¶ µM*hr.

And the Cmax ([8]; PO (10) mg/kg)?
The Cmax was 540 nM.

And the Tmax ([8]; PO (10) mg/kg)?
The Tmax was 8 h.

What about the F ([8]; PO (10) mg/kg, based on initial intravenous study at 24 h) of the same molecule?
The F was 79.5 ^§ %.

And the AUC0-t ([8]; PO (10) mg/kg, t = 24 h)?
Its AUC0-t is 11 ^¶ µM*hr.

What about the “Lowest single oral dose with no recrudescence” value ([9]; P. falciparum 3D7^HLH/BRD) of the same molecule?
The value was 12.5 mg/kg.

And the “Rate of the loss of bioluminescence” value ([9]; single dose 6.25 mg kg^−1)?
Its value is “slower”.

And the “Change in parasite-associated bioluminescence” value ([9]; single dose 25 mg kg^−1 and 50 mg kg^−1)?
The value was “rapid decrease”.

And the EC50 [10]?
The EC50 was 160 nM.

And the “Human Clint” value [11]?
Its value is 31 µL/min/mg.

What about the EC50 [12] of the same molecule?
The EC50 was 162 nM.

And the EC50 ([13]; read-out: EC50, standard membrane-feeding assay, direct (D), single drug concentration (10 µM) immediately before blood feeding)?
The EC50 was less than 10000 nM.

And the EC50 ([13]; read-out: EC50, standard membrane-feeding assay, indirect (ID), parasites treated 24 h before mosquito feeding)?
The EC50 was 270 nM.

And the “Inhibition of major human CYP isoforms” value [14]?
Its value is “no inhibition”.

And the “Cure of the infected animals” value ([15]; single 25 mg kg^−1 oral dose)?
The value was 100%.

And the “Parasite status up to 30-day end-point (bioluminescent imaging)” value ([15]; single oral 25 mg kg^−1 or 50 mg kg^−1 dose)?
Its value is “parasite-free”.

And the “Animals showing recrudescence at 6 days after treatment” value ([15]; single oral dose of 12.5 mg kg^−1, n = 4)?
Its value is “One in four animals”.

And the “Lowest single oral dose achieving sterile cure” value ([15]; P. berghei)?
Its value is 25 mg/kg.

And the EC50 (P. falciparum Dd2; read-out: Pf, Dd2 EC50, blood stage)?
The EC50 was 9 nM.

And the EC50 (P. falciparum Dd2; read-out: PfDd2 EC50, asexual blood-stage parasites (Dd2), SAR table)?
The EC50 was 9 nM.

And the EC90 (P. falciparum Dd2; strain Dd2)?
The EC90 was 20 nM.

What about the CC50 (HepG2 cell line) of the same molecule?
The CC50 was 9000 nM.
